Data set [1] concerns Rattus norvegicus. Description: Hypolipidemic activity in Wistar rat assessed as reduction in plasma cholesterol level at 540 umol/kg/day administered through diet for 4 days. The data set is classed as functional. The following applies: 96 h. The gist of the method: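 Young male Wistar rats, 170-190 g initial weight, groups of six, given compound mixed thoroughly into Purina Lab Chow ad libitum for 4 or 10 days as stated. Daily dose calculated from food consumption and body weight. Bled by cardiac puncture at end of treatment; plasma cholesterol measured by automated procedure. Expressed as percent reduction versus simultaneous untreated control group; Student's t test.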

Data set [2] has as its system Rattus norvegicus. Put plainly: Hypolipidemic activity in Wistar rat assessed as reduction in plasma triglyceride level at 540 umol/kg/day administered through diet for 4 days. The data set is classed as functional. The following applies: 96 h.
Data set [3] relates to Rattus norvegicus. Put plainly: Increase in cholesterol level in Wistar rat liver at 540 umol/kg/day administered through diet for 4 days. The settings on record: in vivo, po, 96 h. The data set is classed as ADME, organism-based.
Data set [4] has as its system Rattus norvegicus. Put plainly: Increase in liver weight in Wistar rat at 540 umol/kg/day administered through diet for 4 days. The data set is classed as ADME, organism-based. The settings on record: in vivo, po, 96 h.
The subject of data set [5] is Rattus norvegicus. Description: Hypolipidemic activity in Wistar rat assessed as reduction in plasma cholesterol level at 385 umol/kg/day administered through diet for 10 days. Type of data set: functional. The settings on record: 240 h. The gist of the method: (§1)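 Young male Wistar rats, 170-190 g at start, in groups of six, given compound mixed into Purina Lab Chow ad libitum for 4 or 10 days as stated. Daily dose was calculated from food consumption and body weight. Plasma was taken by cardiac puncture at the end and cholesterol measured by automated procedure. Results are % reduction versus a concurrent untreated control group, with Student's t test.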

Data set [6] deals with Rattus norvegicus. Put plainly: Hypolipidemic activity in Wistar rat assessed as reduction in plasma cholesterol level at 398 umol/kg/day administered through diet for 10 days. The following applies: 240 h. The data set is classed as functional. The gist of the method:
as §1

Data set [7] has as its system Rattus norvegicus. Description: Hypolipidemic activity in Wistar rat assessed as reduction in plasma cholesterol level at 204 umol/kg/day administered through diet for 10 days. The data set is classed as functional. The following applies: 240 h. The gist of the method: as §1
The test system of data set [8] is Rattus norvegicus. Description: Hypolipidemic activity in Wistar rat assessed as reduction in plasma triglyceride level at 385 umol/kg/day administered through diet for 10 days. Type of data set: functional. The settings on record: 240 h. The gist of the method:
(§2)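 Young male Wistar rats (170-190 g initial weight), groups of six, fed test compound mixed into Purina Lab Chow ad libitum; daily dose calculated from food consumption and body weight. Bled by cardiac puncture at end of treatment; plasma triglycerides measured by automated procedure. Results given as percent reduction versus a simultaneous untreated control group, with significance by Student's t test.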

Data set [9] has as its system Rattus norvegicus. Description: Hypolipidemic activity in Wistar rat assessed as reduction in plasma triglyceride level at 398 umol/kg/day administered through diet for 10 days. The settings on record: 240 h. Type of data set: functional. In a few lines:
as §2

Data set [10] has as its system Rattus norvegicus. Put plainly: Hypolipidemic activity in Wistar rat assessed as reduction in plasma triglyceride level at 204 umol/kg/day administered through diet for 10 days. The data set is classed as functional. The following applies: 240 h. In a few lines: (§3)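 Young male Wistar rats, 170-190 g initial weight, six per group, fed drug mixed thoroughly into Purina Lab Chow ad libitum for the stated days; daily dose calculated from food consumption and body weight. Bled by cardiac puncture at end; plasma cholesterol and triglycerides by automated procedures, expressed as percent reduction versus simultaneous untreated controls; Student's t test.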

For data set [11], the system named is Rattus norvegicus. Description: Increase in cholesterol level in Wistar rat liver at 385 umol/kg/day administered through diet for 10 days. Type of data set: ADME, organism-based. The following applies: in vivo, po, 240 h.
Data set [12] has as its system Rattus norvegicus. Description: Increase in cholesterol level in Wistar rat liver at 398 umol/kg/day administered through diet for 10 days. The data set is classed as ADME, organism-based. The settings on record: in vivo, po, 240 h.
Data set [13] concerns Rattus norvegicus. Description: Increase in cholesterol level in Wistar rat liver at 204 umol/kg/day administered through diet for 10 days. Type of data set: ADME, organism-based. The settings on record: in vivo, po, 240 h.
Data set [14] deals with Rattus norvegicus. Put plainly: Increase in liver weight in Wistar rat at 385 umol/kg/day administered through diet for 10 days. The data set is classed as ADME, organism-based. The following applies: in vivo, po, 240 h.
Data set [15] deals with Rattus norvegicus. Put plainly: Increase in liver weight in Wistar rat at 398 umol/kg/day administered through diet for 10 days. The following applies: in vivo, po, 240 h. The data set is classed as ADME, organism-based.
In data set [16] the test system is Rattus norvegicus. Put plainly: Increase in liver weight in Wistar rat at 204 umol/kg/day administered through diet for 10 days. The settings on record: in vivo, po, 240 h. Type of data set: ADME, organism-based.
Data set [17] deals with Rattus norvegicus. Put plainly: Increase in cholesterol level in Wistar rat liver at 362 umol/kg/day administered through diet for 4 days. The settings on record: in vivo, po, 96 h. Type of data set: ADME, organism-based.
The subject of data set [18] is Rattus norvegicus. Description: Increase in liver weight in Wistar rat at 362 umol/kg/day administered through diet for 4 days. The data set is classed as ADME, organism-based. The following applies: in vivo, po, 96 h.
In data set [19] the test system is Rattus norvegicus. Put plainly: Hypolipidemic activity in Wistar rat assessed as reduction in plasma triglyceride level at 445 umol/kg/day administered through diet. The data set is classed as functional.
The test system of data set [20] is Rattus norvegicus. Put plainly: Hypolipidemic activity in Wistar rat assessed as reduction in plasma triglyceride level at 201 umol/kg/day administered through diet for 4 days. Type of data set: functional. The following applies: 96 h. In a few lines:
as §3

In data set [21] the test system is Rattus norvegicus. Description: Hypolipidemic activity in Wistar rat assessed as reduction in plasma triglyceride level at 98 umol/kg/day administered through diet for 4 days. The data set is classed as functional. The following applies: 96 h.
For data set [22], the system named is Rattus norvegicus. Put plainly: Hypolipidemic activity in Wistar rat assessed as reduction in plasma cholesterol level at 445 umol/kg/day administered through diet. The data set is classed as functional. In a few lines: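 Young male Wistar rats (170-190 g initial weight) in groups of six, fed test compound admixed to Purina Lab Chow ad libitum. Actual daily dose derived from recorded food intake and body weight. Cardiac puncture blood taken at end of treatment; plasma cholesterol determined by automated method. Percent reduction from concurrently run untreated controls, significance by Student's t test.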

The subject of data set [23] is Rattus norvegicus. Put plainly: Hypolipidemic activity in Wistar rat assessed as reduction in plasma cholesterol level at 201 umol/kg/day administered through diet for 4 days. Type of data set: functional. The settings on record: 96 h. The gist of the method: as §1
Data set [24] deals with Rattus norvegicus. Description: Hypolipidemic activity in Wistar rat assessed as reduction in plasma cholesterol level at 98 umol/kg/day administered through diet for 4 days. The data set is classed as functional. The settings on record: 96 h. In a few lines: as §3
The test system of data set [25] is Rattus norvegicus. Description: Increase in cholesterol level in Wistar rat liver at 445 umol/kg/day administered through diet. Type of data set: ADME, organism-based. The settings on record: in vivo, po.
Data set [26] deals with Rattus norvegicus. Put plainly: Increase in cholesterol level in Wistar rat liver at 201 umol/kg/day administered through diet for 4 days. The data set is classed as ADME, organism-based. The following applies: in vivo, po, 96 h.
Data set [27] has as its system Rattus norvegicus. Description: Increase in cholesterol level in Wistar rat liver at 98 umol/kg/day administered through diet for 4 days. Type of data set: ADME, organism-based. The following applies: in vivo, po, 96 h.
Data set [28] deals with Rattus norvegicus. Put plainly: Increase in liver weight in Wistar rat at 445 umol/kg/day administered through diet. The data set is classed as ADME, organism-based. The settings on record: in vivo, po.
Data set [29] concerns Rattus norvegicus. Description: Increase in liver weight in Wistar rat at 201 umol/kg/day administered through diet for 4 days. The data set is classed as ADME, organism-based. The settings on record: in vivo, po, 96 h.
The subject of data set [30] is Rattus norvegicus. Put plainly: Increase in liver weight in Wistar rat at 98 umol/kg/day administered through diet for 4 days. The data set is classed as ADME, organism-based. The settings on record: in vivo, po, 96 h.

What is called inhibition in vivo is the relative decrease from the control value, in per cent. `CCCCCCCCCCOc1ccc(C(=O)O)o1`: the inhibition in vivo at 540 µmol/kg in the data set with Rattus norvegicus [1] was 5%; in the data set on Rattus norvegicus [2], 46%. Besides, the Activity in the data set with Rattus norvegicus [3] amounted to 17%; with Rattus norvegicus [4], 1%.

As for `CCCCCCCCCCCCCCCCOc1ccc(C(=O)OC)cc1`, the inhibition in vivo at 385 µmol/kg with Rattus norvegicus [5] stood at 20%; in the data set on Rattus norvegicus [8] it was 63%. Also, the inhibition in vivo at 398 µmol/kg in the data set with Rattus norvegicus [6] is 14%; with Rattus norvegicus [9], 40%. Moreover, the inhibition in vivo at 204 µmol/kg with Rattus norvegicus [7] was found to be 0%; in the data set on Rattus norvegicus [10], 23%. Besides, the Activity came to 1% with Rattus norvegicus [11]; 2% in the data set on Rattus norvegicus [12]; 0% with Rattus norvegicus [13]; 5% in the data set with Rattus norvegicus [14]; 12% with Rattus norvegicus [15]; 10% with Rattus norvegicus [16].

In the case of `CCCCCCCCCCCCCCCCCCCCOc1ccc(C(=O)OC)cc1`, the Activity with Rattus norvegicus [17] is given as 0%; in the data set with Rattus norvegicus [18] it was 4%.

For `CCCCCCCCCCCCCCOc1ccc(C(=O)OC)cc1`, the inhibition in vivo at 445 µmol/kg in the data set on Rattus norvegicus [19] is 49%; in the data set with Rattus norvegicus [22], 6%. For the same compound, the inhibition in vivo at 201 µmol/kg in the data set on Rattus norvegicus [20] amounted to 70%; in the data set on Rattus norvegicus [23], 23%. The inhibition in vivo at 98 µmol/kg with Rattus norvegicus [21] was 72%; with Rattus norvegicus [24], 27%. The Activity in the data set with Rattus norvegicus [25] came out at 12%; with Rattus norvegicus [26], 12%; in the data set on Rattus norvegicus [27], 0%; in the data set with Rattus norvegicus [28], 7%; in the data set with Rattus norvegicus [29], 0%; in the data set with Rattus norvegicus [30], 0%.

The values above are taken from ChEMBL document CHEMBL3272012, “5-(Tetradecyloxy)-2-furancarboxylic acid and related hypolipidemic fatty acid-like alkyloxyarylcarboxylic acids” (J Med Chem, 1977).
